Reference: ChEMBL document CHEMBL4130342, “New semi-synthetic analogs of oleuropein show improved anticancer activity in vitro and in vivo” (Eur J Med Chem, 2017)

Key:
[1] = Antiproliferative activity against human FM3 cells after 72 hrs by MTT reduction assay; format: functional, cell-based
Outline: (§1)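 MTT reduction assay; adherent lines left to adhere overnight, suspension lines (HL-60, K562) seeded on the day. […] Incubation was 72 h at 37°C, with MTT added for the last 4 h. OD read at 545 nm (reference 690 nm). IC50 from 100(A0-A)/A0=50; means ± SD of 3 independent experiments.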

HeLa = assay: Antiproliferative activity against human HeLa cells after 72 hrs by MTT reduction assay; format: functional, cell-based; outline: as §1
SK-BR-3 = assay: Antiproliferative activity against human SKBR3 cells after 72 hrs by MTT reduction assay; format: functional, cell-based; conditions: SK-BR-3, 72 h; outline: as §1
HL-60 = assay: Antiproliferative activity against human HL60 cells after 72 hrs by MTT reduction assay; format: functional, cell-based; conditions: HL-60, 72 h; outline: as §1
K562 = assay: Antiproliferative activity against human K562 cells after 72 hrs by MTT reduction assay; format: functional, cell-based; conditions: K562, 72 h; outline: as §1
PBMC [2] = assay: Induction of apoptosis in human PBMC assessed as early apoptotic cells at 25 ug/ml after 24 hrs by propidium iodide staining-based flow cytometric method (reference value: 0.1%); format: cell-based
PBMC [3] = assay: Induction of apoptosis in human PBMC assessed as late apoptotic cells at 25 ug/ml after 24 hrs by propidium iodide staining-based flow cytometric method (reference value: 0.6%); format: cell-based
PBMC [4] = assay: Induction of apoptosis in human PBMC assessed as necrotic cells at 25 ug/ml after 24 hrs by propidium iodide staining-based flow cytometric method (reference value: 1%); format: cell-based
B16-F1 [5] = assay: Antiproliferative activity against mouse B16-F1 cells after 72 hrs by MTT reduction assay; format: functional, cell-based; conditions: B16-F1, 72 h; outline: as §1
B16-F1 [6] = assay: Induction of apoptosis in mouse B16-F1 cells assessed as early apoptotic cells at 25 ug/ml after 24 hrs by propidium iodide staining-based flow cytometric method (reference value: 0.5%); format: functional
B16-F1 [7] = assay: Induction of apoptosis in mouse B16-F1 cells assessed as late apoptotic cells at 25 ug/ml after 24 hrs by propidium iodide staining-based flow cytometric method (reference value: 0.9%); format: functional
B16-F1 [8] = assay: Induction of apoptosis in mouse B16-F1 cells assessed as necrotic cells at 25 ug/ml after 24 hrs by propidium iodide staining-based flow cytometric method (reference value: 0.4%); format: functional
B16-F1 [9] = assay: Induction of apoptosis in mouse B16-F1 cells assessed as early apoptotic cells at 25 ug/ml after 48 hrs by propidium iodide staining-based flow cytometric method (reference value: 0.2%); format: functional
B16-F1 [10] = assay: Induction of apoptosis in mouse B16-F1 cells assessed as late apoptotic cells at 25 ug/ml after 48 hrs by propidium iodide staining-based flow cytometric method (reference value: 0.5%); format: functional
B16-F1 [11] = assay: Induction of apoptosis in mouse B16-F1 cells assessed as necrotic cells at 25 ug/ml after 48 hrs by propidium iodide staining-based flow cytometric method (reference value: 1%); format: functional
B16-F1 [12] = assay: Induction of apoptosis in mouse B16-F1 cells assessed as early apoptotic cells at 25 ug/ml after 72 hrs by propidium iodide staining-based flow cytometric method (reference value: 0.4%); format: functional
B16-F1 [13] = assay: Induction of apoptosis in mouse B16-F1 cells assessed as late apoptotic cells at 25 ug/ml after 72 hrs by propidium iodide staining-based flow cytometric method (reference value: 1.4%); format: functional

COc1cccc2c1C(=O)c1c(O)c3c(c(O)c1C2=O)C[C@@](O)(C(=O)CO)C[C@@H]3O[C@H]1C[C@H](N)[C@H](O)[C@H](C)O1 [DOXORUBICIN]
IC50 [1]: 217 nM
IC50 (HeLa): 221 nM
IC50 (SK-BR-3): 202 nM
IC50 (HL-60): 17 nM
IC50 (K562): 18 nM
Activity (PBMC [2]): 0%
Activity (PBMC [3]): 4.6%
Activity (PBMC [4]): 46.2%
IC50 (B16-F1 [5]): 230 nM
Activity (B16-F1 [6]): 23.4%
Activity (B16-F1 [7]): 1.5%
Activity (B16-F1 [8]): 1.1%
Activity (B16-F1 [9]): 57.5%
Activity (B16-F1 [10]): 2%
Activity (B16-F1 [11]): 0.9%
Activity (B16-F1 [12]): 71.5%
Activity (B16-F1 [13]): 8.1%
